KCNK9 inh – KCNK9 potassium channel inhibitors, primary screen, HEK293 cells, thallium flux; Potassium channel subfamily K member 9 (Homo sapiens), Q9NPC2; FluxOR thallium flux fluorescence; hits give low values; B-score at 10 µM; hit rate 1.2% among 310,000;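 active = ratio B-score over 3 SD below the library mean, with starting fluorescence within 5 SD of its mean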;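 also: negative B-score means less thallium flux so channel inhibition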
KCNK3 inh – human KCNK3 channel inhibitors, primary screen, CHO cells, FluxOR thallium flux, B-score; Potassium channel subfamily K member 3 (Homo sapiens), O14649; hit rate 0.84% among 340,000; AID 602410, 2012; FluxOR fluorescence; hits give low values; B-score at 10 µM;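 active = B-score under library mean minus 4 SD, starting fluorescence ratio at most library mean plus 5 SD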;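 also: more negative B-score means stronger inhibition of thallium flux through KCNK3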
KCNQ1 inh – inhibitors of human KCNQ1 channel, primary screen, cell-based, thallium flux, high-throughput; AID 2642, 2010; hit rate 1.3% among 310,000; Potassium voltage-gated channel subfamily KQT member 1 (Homo sapiens), P51787; CHO-K1 KCNQ1, FluxOR thallium flux fluorescence; hits give high values; B-score at 10 µM;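 active = compounds whose thallium flux B-score, printed positive for inhibition, exceeds three library SD while starting fluorescence stays within three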;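 also: channel opened by potassium depolarization with thallium stimulus after 20 min compound exposure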
Target sequence (P51787 whole entry, looked up): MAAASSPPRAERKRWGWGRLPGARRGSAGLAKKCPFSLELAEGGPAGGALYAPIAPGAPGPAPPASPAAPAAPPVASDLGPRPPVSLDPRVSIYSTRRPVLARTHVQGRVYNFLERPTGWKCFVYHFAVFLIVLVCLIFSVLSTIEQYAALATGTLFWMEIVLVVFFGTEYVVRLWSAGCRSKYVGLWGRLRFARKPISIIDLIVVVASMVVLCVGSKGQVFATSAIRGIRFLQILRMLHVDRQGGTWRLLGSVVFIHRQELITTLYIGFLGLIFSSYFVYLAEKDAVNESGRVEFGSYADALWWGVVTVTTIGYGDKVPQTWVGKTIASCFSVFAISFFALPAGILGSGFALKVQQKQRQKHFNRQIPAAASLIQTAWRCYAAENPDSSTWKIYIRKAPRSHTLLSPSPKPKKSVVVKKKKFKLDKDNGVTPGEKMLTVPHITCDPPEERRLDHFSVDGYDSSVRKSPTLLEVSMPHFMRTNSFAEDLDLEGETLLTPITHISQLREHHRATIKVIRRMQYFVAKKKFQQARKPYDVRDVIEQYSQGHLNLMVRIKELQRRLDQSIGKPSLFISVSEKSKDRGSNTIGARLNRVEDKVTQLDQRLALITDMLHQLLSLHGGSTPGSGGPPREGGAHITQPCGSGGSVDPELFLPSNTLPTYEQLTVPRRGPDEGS
hERG rescue – hERG rescue from dofetilide block, primary screen, cell-based, CHO-hERG, FluxOR thallium flux, dofetilide IC70; AID 1511, 2009; activation (rescue from dofetilide block), less the hit threshold, % at 10 µM; hit rate 0.51% among 310,000; dofetilide IC70 present; Voltage-gated inwardly rectifying potassium channel KCNH2 (Homo sapiens), Q12809;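 active = activation above the mean of controls blocked by dofetilide plus 5 SD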;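 also: thallium influx through hERG after potassium depolarization seen as dye fluorescence rise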
KCNQ1 pot – potentiators or activators of KCNQ1 channel, primary screen, cell-based, thallium flux, high-throughput; B-score at 10 µM; hit rate 0.35% among 310,000; Potassium voltage-gated channel subfamily KQT member 1 (Homo sapiens), P51787; CHO-K1 KCNQ1, thallium flux FluxOR fluorescence; hits give high values;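 active = fluorescence ratio B-score, a plate-corrected score, at least three library SD, with initial intensity B-score within 5 SD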
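Schedule – 37 °C overnight plating, 90-min dark dye load, 20-min compound pretreatment · System – stable KCNQ1 CHO-K1 line · Probe or stimulus – thallium- and potassium-containing depolarizing buffer · Measured by – kinetic FluxOR fluorescence, 10 s baseline plus 110 s post-stimulus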
Kir21 inh – inhibitors of mouse Kir2.1 inward-rectifier potassium channel; Inward rectifier potassium channel 2 (Mus musculus), P35561; B-score at 10 µM; HEK293-Kir2.1, FluxOR thallium flux fluorescence; hits give low values; AID 1672, 2009; hit rate 0.85% among 310,000;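 active = fluorescence ratio B-score at or below minus 3 SD of library scores, with starting-brightness B-score within 2 SD, cut at about -4.2 in these data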;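 also: channel flux triggered by added potassium and thallium sulfate stimulus; B-score of peak minus minimum fluorescence over baseline after thallium stimulus; more negative B-score means stronger Kir2.1 block with less thallium influx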
KCNK9 block conf – KCNK9 potassium channel inhibitors, confirmation, HEK293 cells, thallium flux, duplicate; inhibition, % at 10 µM; AID 492992, 2010; hit rate 43% among 4,900; shares compounds with KCNK9 inh; FluxOR thallium flux fluorescence;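 active = thallium signal inhibited by more than 5 SD of the compound-free buffer control wells, on both duplicate plates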
Kir2-1 spec – mouse Kir2.1 channel inhibition, confirmation, selectivity assay for KCNK9 modulator project, cell-based, HEK293, thallium flux | Kir2.1 cells, FluxOR thallium flux fluorescence | shares compounds with KCNK9 inh | hit rate 4% among 4,900 | inhibition, % at 10 µM | AID 492993, 2010;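 active = thallium signal drop more than 5 SD beyond the mean of the no-compound control wells, seen in both duplicate plates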;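 also: signal is fluorescence rise after thallium addition divided by baseline fluorescence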
KCNK9 uninduced – thallium flux in non-induced HEK293 cells, confirmation, counter-screen for KCNK9 inhibitor project, cell-based, second counter screen, non-induced KCNK9-HEK293 | shares compounds with KCNK9 inh | FluxOR thallium flux | inhibition, % at 10 µM | hit rate 40% among 4,900;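 active = thallium signal drop beyond 5 SD of the untreated control mean, on both duplicate plates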
Large screens that a line does not name were inactive (follow-up assays come after a bar, where shown). Shown are actives, neighbours in structure and some others; about 3.8% of the full set was active somewhere.

Fc1ccc(N=c2ssnc2Cl)c(F)c1	none | KCNK9 block conf inactive | Kir2-1 spec inactive | KCNK9 uninduced inactive
CCC(=O)N(CCC1(c2ccccc2OC)CCOC(C(C)C)C1)Cc1ccco1 (configuration not stated)	KCNK9 inh -14 | KCNK9 block conf 47% | Kir2-1 spec inactive | KCNK9 uninduced 46%
C[C@@]12C(=O)Nc3ccc(F)cc3C(=O)N1[C@H]1c3cc(Br)ccc3OC[C@@H]1[C@@H]2c1ccccc1	none (no result: KCNK9 inh, KCNQ1 inh, hERG rescue, KCNQ1 pot, Kir21 inh)
N#C/C(=C\c1ccncc1)C(=O)Nc1ccc(C(=O)O)cc1	none
O=[N+]([O-])c1c(C(Cl)Cl)nn(-c2ccccc2)c1N1CCOCC1	none
Cc1ccc2c(C(=O)CCl)c(C)[nH]c2c1	none
CCC(=O)OCCCCCCOc1ccc(C(=O)O)cc1	none
CCCN(CCC)C(=O)CSc1nc2ccccc2c(=O)n1CC1COc2ccccc2O1 (configuration not stated)	none | KCNK9 block conf inactive | Kir2-1 spec inactive | KCNK9 uninduced inactive
CNCc1cc(Br)c(OCC(=O)Nc2ccccc2OC)c(OC)c1	none
CC(C)(C)c1ccc(C(=O)NCCC(=O)NNC(=O)COc2ccc(F)cc2)cc1	none (no result: KCNK9 inh, KCNQ1 inh, hERG rescue, KCNQ1 pot, Kir21 inh)
COc1ccc(-c2n(Cc3ccccc3)c3ccccc3[n+]2Cc2ccccc2)cc1	KCNK9 inh -10.7, KCNQ1 inh 8 | KCNK9 block conf inactive | Kir2-1 spec 43.0% | KCNK9 uninduced inactive
Cc1cc2c(cc1S(=O)(=O)Nc1c(C)cccc1C)n(C)c(=O)c(=O)n2C	none
Cc1c(NC(=O)C2Cc3ccccc3CN2C(=O)c2ccco2)c(=O)n(-c2ccccc2)n1C (configuration not stated)	none
O=C(OC1C2CCC1C1CN(CCc3ccccc3)CC12)c1ccccc1 (configuration not stated)	none | KCNK9 block conf inactive | Kir2-1 spec inactive | KCNK9 uninduced inactive
Cc1cc(C)c2nc(N(CCN(C)C)C(=O)c3ccc(S(=O)(=O)N(C)CC4CCCO4)cc3)sc2c1 (configuration not stated)	none
Cn1c(NC(=O)c2ccccc2)cc(=O)n(C)c1=O	none
CN(Cc1cc(-c2ccccc2)on1)C(=O)c1cc(COc2c(F)cccc2F)on1	KCNK9 inh -12.7 | KCNK9 block conf 66.5% | Kir2-1 spec inactive | KCNK9 uninduced 29.5%
Cn1ccnc1C(=O)c1ccc(NN)c([N+](=O)[O-])c1	none
COC(=O)c1cc2sc(Cl)cc2n1CC(=O)Nc1cccc(SC)c1	KCNK9 inh -10 | KCNK9 block conf 48% | Kir2-1 spec inactive | KCNK9 uninduced 32%
Cc1ccc(/C=C/C(O)=C2/C(=O)N(C)C3(C)CC2c2ccccc2O3)cc1 (configuration not stated)	KCNK9 inh -8.33 | KCNK9 block conf 51.5% | Kir2-1 spec inactive | KCNK9 uninduced 42.5%
Cc1ccc(NC(=O)CSc2nc3ccccc3c(=O)n2CCCC(=O)NCC2CCCO2)cc1 (configuration not stated)	none
COc1ccc(C(=O)C2CCCN(C(=O)c3noc4c3CCCC4)C2)cc1F (configuration not stated)	none | KCNK9 block conf inactive | Kir2-1 spec inactive | KCNK9 uninduced inactive
